Source: ChEMBL document CHEMBL2040768, “Synthesis, antimicrobial and cytotoxic activities of sulfone linked bis heterocycles” (Eur J Med Chem, 2012)
In brackets after ≈: the same amount, converted by molar mass. Activity calls are given as the source filed them. The calls are words filed in the database; no cut-off is given here.

Key:
Klebsiella pneumoniae [1] = test: Antibacterial activity against Klebsiella pneumoniae at 50 ug/ml after 24 hrs by agar well diffusion method; assay type: functional; conditions: read-out: DIZ
Method in brief: (§1)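 Agar well diffusion. Nutrient plates swabbed with 24 h broth culture of the bacterium; 6 mm wells bored and loaded with DMSO solutions of compound (wells at 50 and 100 per well). Chloramphenicol positive control, DMSO negative control. Plates held 37 °C, 24 h; inhibition zone diameter (mm) measured, mean of duplicates.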

Klebsiella pneumoniae [2] = test: Bactericidal activity against Klebsiella pneumoniae after 24 hrs by broth dilution method; assay type: functional
Penicillium chrysogenum [3] = test: Fungicidal activity against Penicillium chrysogenum after 48 hrs by broth dilution method; assay type: functional
Bacillus subtilis [4] = test: Antibacterial activity against Bacillus subtilis after 24 hrs by broth dilution method; assay type: functional
Method in brief: (§2)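 Broth dilution MIC. Test samples in DMSO added at increasing concentrations to tubes of nutrient broth cultures, incubated 37 °C for 24 h. Visible turbidity scored against NB control; solvent and no-sample controls included. MIC = lowest concentration preventing visible growth.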

Penicillium chrysogenum [5] = test: Antifungal activity against Penicillium chrysogenum after 48 hrs by broth dilution method; assay type: functional
Method in brief: (§3)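 Fungal MIC by broth dilution. Compounds dissolved in DMSO, added at rising concentrations to fungal culture tubes, incubated 28 °C for 48 h. Tubes read for visible turbidity alongside a solvent control; lowest concentration with no visible growth taken as MIC.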

Aspergillus niger [6] = test: Antifungal activity against Aspergillus niger at 100 ug/ml after 48 hrs by agar well diffusion method; assay type: functional; conditions: read-out: DIZ
Method in brief: (§4)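 Fungal agar well diffusion. Plates swabbed with fungal culture, 6 mm wells filled with DMSO solutions of compound (50 and 100 per well). Ketoconazole positive and DMSO negative controls. Plates incubated 28 °C for 48 h; zone of inhibition diameter (mm) read, average of duplicates.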

Klebsiella pneumoniae [7] = test: Antibacterial activity against Klebsiella pneumoniae after 24 hrs by broth dilution method; assay type: functional; method in brief: as §2
Klebsiella pneumoniae [8] = test: Antibacterial activity against Klebsiella pneumoniae at 100 ug/ml after 24 hrs by agar well diffusion method; assay type: functional; conditions: read-out: DIZ; method in brief: as §1
Penicillium chrysogenum [9] = test: Antifungal activity against Penicillium chrysogenum at 100 ug/ml after 48 hrs by agar well diffusion method; assay type: functional; conditions: read-out: DIZ; method in brief: as §4
Bacillus subtilis [10] = test: Bactericidal activity against Bacillus subtilis after 24 hrs by broth dilution method; assay type: functional
Aspergillus niger [11] = test: Antifungal activity against Aspergillus niger at 50 ug/ml after 48 hrs by agar well diffusion method; assay type: functional; conditions: read-out: DIZ; method in brief: as §4
Penicillium chrysogenum [12] = test: Antifungal activity against Penicillium chrysogenum at 50 ug/ml after 48 hrs by agar well diffusion method; assay type: functional; conditions: read-out: DIZ; method in brief: as §4
Pseudomonas aeruginosa [13] = test: Antibacterial activity against Pseudomonas aeruginosa at 50 ug/ml after 24 hrs by agar well diffusion method; assay type: functional; conditions: read-out: DIZ; method in brief: as §1
Aspergillus niger [14] = test: Fungicidal activity against Aspergillus niger after 48 hrs by broth dilution method; assay type: functional
Bacillus subtilis [15] = test: Antibacterial activity against Bacillus subtilis at 50 ug/ml after 24 hrs by agar well diffusion method; assay type: functional; conditions: read-out: DIZ; method in brief: as §1
Pseudomonas aeruginosa [16] = test: Antibacterial activity against Pseudomonas aeruginosa at 100 ug/ml after 24 hrs by agar well diffusion method; assay type: functional; conditions: read-out: DIZ; method in brief: as §1
Staphylococcus aureus [17] = test: Antibacterial activity against Staphylococcus aureus at 100 ug/ml after 24 hrs by agar well diffusion method; assay type: functional; conditions: read-out: DIZ; method in brief: as §1
Pseudomonas aeruginosa [18] = test: Antibacterial activity against Pseudomonas aeruginosa after 24 hrs by broth dilution method; assay type: functional; method in brief: as §2
Pseudomonas aeruginosa [19] = test: Bactericidal activity against Pseudomonas aeruginosa after 24 hrs by broth dilution method; assay type: functional
Bacillus subtilis [20] = test: Antibacterial activity against Bacillus subtilis at 100 ug/ml after 24 hrs by agar well diffusion method; assay type: functional; conditions: read-out: DIZ; method in brief: as §1
Aspergillus niger [21] = test: Antifungal activity against Aspergillus niger after 48 hrs by broth dilution method; assay type: functional; method in brief: as §3
Staphylococcus aureus [22] = test: Antibacterial activity against Staphylococcus aureus after 24 hrs by broth dilution method; assay type: functional; method in brief: as §2
Staphylococcus aureus [23] = test: Bactericidal activity against Staphylococcus aureus after 24 hrs by broth dilution method; assay type: functional
Staphylococcus aureus [24] = test: Antibacterial activity against Staphylococcus aureus at 50 ug/ml after 24 hrs by agar well diffusion method; assay type: functional; conditions: read-out: DIZ; method in brief: as §1
A549 [25] = test: Cytotoxicity against human A549 cells up to 0.2 mM after 72 hrs by MTT assay
A549 [26] = test: Cytotoxicity against human A549 cells after 72 hrs by MTT assay; assay type: functional, cell-based
Method in brief: (§5)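 A549 lung carcinoma cells, 5 × 10⁴ per well, in DMEM with 10% FBS and antibiotics at 37 °C, 5% CO₂. After 3–4 h attachment, compound added at various concentrations for 72 h. MTT then added for 3 h, formazan dissolved in DMSO, absorbance read at 550 nm. Triplicate wells, three independent experiments; IC50 derived by curve fitting.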

A549 [27] = test: Cytotoxicity against human A549 cells assessed as viability at 12.5 uM after 72 hrs by MTT assay; assay type: functional; conditions: A549, 72 h, read-out: Activity; method in brief: as §5
A549 [28] = test: Cytotoxicity against human A549 cells assessed as decrease in viability at 100 to 200 uM after 72 hrs by MTT assay; assay type: functional, cell-based; method in brief: as §5
Bacillus subtilis [29] = test: Ratio of MBC to MIC for Bacillus subtilis after 24 hrs; assay type: functional
Penicillium chrysogenum [30] = test: Ratio of MFC to MIC for Penicillium chrysogenum after 48 hrs; assay type: functional

| Compound | zone of inhibition at 50 µg/mL (Klebsiella pneumoniae [1]) [mm] | MBC (Klebsiella pneumoniae [2]) [µg/mL] | MIC (Bacillus subtilis [4]) [µg/mL] | MIC (Penicillium chrysogenum [5]) [µg/mL] | zone of inhibition at 100 µg/mL (Aspergillus niger [6]) [mm] | MIC (Klebsiella pneumoniae [7]) [µg/mL] | zone of inhibition at 100 µg/mL (Klebsiella pneumoniae [8]) [mm] | zone of inhibition at 100 µg/mL (Penicillium chrysogenum [9]) [mm] | zone of inhibition at 50 µg/mL (Aspergillus niger [11]) [mm] | zone of inhibition at 50 µg/mL (Penicillium chrysogenum [12]) [mm] | zone of inhibition at 50 µg/mL (Pseudomonas aeruginosa [13]) [mm] | zone of inhibition at 50 µg/mL (Bacillus subtilis [15]) [mm] | zone of inhibition at 100 µg/mL (Pseudomonas aeruginosa [16]) [mm] | zone of inhibition at 100 µg/mL (Staphylococcus aureus [17]) [mm] | MIC (Pseudomonas aeruginosa [18]) [µg/mL] | zone of inhibition at 100 µg/mL (Bacillus subtilis [20]) [mm] | MIC (Aspergillus niger [21]) [µg/mL] | MIC (Staphylococcus aureus [22]) [µg/mL] | zone of inhibition at 50 µg/mL (Staphylococcus aureus [24]) [mm] | Activity (A549 [25]) | other results |
| --- | --- | --- | --- | --- | --- | --- | --- | --- | --- | --- | --- | --- | --- | --- | --- | --- | --- | --- | --- | --- | --- |
| Nn1c(CS(=O)(=O)Nc2ccc(Cl)cc2)nnc1CS(=O)(=O)c1c[nH]cc1S(=O)(=O)c1ccc(Cl)cc1 | 34 | > 200 | 25 (≈ 41.3 µM) | 50 (≈ 82.6 µM) | 34 | 100 (≈ 165 µM) | 36 | 36 | 32 | 33 | 25 | 29 | 28 | 33 | 50 (≈ 82.6 µM) | 33 | 25 (≈ 41.3 µM) | 50 (≈ 82.6 µM) | 30 | inactive | MFC (Penicillium chrysogenum [3]): > 200 µg/mL; MBC (Bacillus subtilis [10]): 100 µg/mL (≈ 165 µM); MFC (Aspergillus niger [14]): 100 µg/mL (≈ 165 µM); MBC (Pseudomonas aeruginosa [19]): > 200 µg/mL; MBC (Staphylococcus aureus [23]): 200 µg/mL (≈ 330 µM) |
| O=S(=O)(/C=C/S(=O)(=O)c1ccc(Cl)cc1)Cc1nnc(CS(=O)(=O)Nc2ccc(Cl)cc2)o1 | 15 | – | – | – | 22 | – | 17 | 25 | 19 | 21 | 16 | 15 | 19 | 17 | – | 17 | – | – | 14 | – | Activity (A549 [26]): Dose-dependent effect; IC50 (A549 [26]; A549, 72 h): 31.7 µM; viability at 12.5 µM (A549 [27]): > 75%; Activity (A549 [28]): Active |
| O=C(N[C@H](CO)[C@H](O)c1ccc([N+](=O)[O-])cc1)C(Cl)Cl [CHLORAMPHENICOL] | 40 | – | 6.25 (≈ 19.3 µM) | – | – | 12.5 (≈ 38.7 µM) | 42 | – | – | – | 27 | 34 | 30 | 35 | 6.25 (≈ 19.3 µM) | 38 | – | 6.25 (≈ 19.3 µM) | 33 | – | – |
| Nn1c(CS(=O)(=O)Nc2ccc(Cl)cc2)nnc1CS(=O)(=O)c1c[nH]nc1S(=O)(=O)c1ccc(Cl)cc1 | 37 | 200 (≈ 330 µM) | 12.5 (≈ 20.6 µM) | 25 (≈ 41.2 µM) | 34 | 50 (≈ 82.4 µM) | 39 | 37 | 30 | 33 | 30 | 33 | 32 | 34 | 25 (≈ 41.2 µM) | 35 | 12.5 (≈ 20.6 µM) | 50 (≈ 82.4 µM) | 31 | inactive | MFC (Penicillium chrysogenum [3]): 100 µg/mL (≈ 165 µM); MBC (Bacillus subtilis [10]): 50 µg/mL (≈ 82.4 µM); MFC (Aspergillus niger [14]): 50 µg/mL (≈ 82.4 µM); MBC (Pseudomonas aeruginosa [19]): 100 µg/mL (≈ 165 µM); MBC (Staphylococcus aureus [23]): 200 µg/mL (≈ 330 µM) |
| Nn1c(CS(=O)(=O)/C=C/S(=O)(=O)c2ccc(Cl)cc2)nnc1CS(=O)(=O)Nc1ccc(Cl)cc1 | 39 | 100 (≈ 177 µM) | 12.5 (≈ 22.1 µM) | 25 (≈ 44.1 µM) | 34 | 25 (≈ 44.1 µM) | 40 | 38 | 32 | 35 | 31 | 36 | 33 | 35 | 12.5 (≈ 22.1 µM) | 38 | 12.5 (≈ 22.1 µM) | 12.5 (≈ 22.1 µM) | 32 | inactive | MFC (Penicillium chrysogenum [3]): 50 µg/mL (≈ 88.3 µM); MBC (Bacillus subtilis [10]): 25 µg/mL (≈ 44.1 µM); MFC (Aspergillus niger [14]): 100 µg/mL (≈ 177 µM); MBC (Pseudomonas aeruginosa [19]): 50 µg/mL (≈ 88.3 µM); Ratio (Bacillus subtilis [29]): 2; MBC (Staphylococcus aureus [23]): 50 µg/mL (≈ 88.3 µM); Ratio (Penicillium chrysogenum [30]): 2 |
| O=S(=O)(/C=C/S(=O)(=O)c1ccccc1)Cc1nnc(CS(=O)(=O)Nc2ccccc2)s1 | 24 | – | – | – | 22 | – | 26 | 24 | 19 | 21 | 16 | 22 | 17 | 21 | – | 24 | – | – | 19 | inactive | – |
| CC(=O)N1CCN(c2ccc(OCC3COC(Cn4ccnc4)(c4ccc(Cl)cc4Cl)O3)cc2)CC1 (configuration not stated) [KETOCONAZOLE] | – | – | – | 12.5 (≈ 23.5 µM) | 36 | – | – | 38 | 33 | 36 | – | – | – | – | – | – | 6.25 (≈ 11.8 µM) | – | – | – | – |
| O=S(=O)(Cc1nnc(CS(=O)(=O)c2c[nH]cc2S(=O)(=O)c2ccc(Cl)cc2)s1)Nc1ccc(Cl)cc1 | 29 | – | – | – | 31 | – | 30 | 33 | 29 | 30 | 23 | 27 | 25 | 27 | – | 29 | – | – | 26 | inactive | – |
